The values below come from ChEMBL document CHEMBL3593182, “Phytochemical Investigation of the Constituents Derived from the Australian Plant Macropidia fuliginosa” (2015).

SMILES strings stand for the structures. The source made the active and inactive calls. The calls are words filed in the database; no cut-off is given here.

The test system of assay [1] is Candida albicans. Kind of assay: Antimicrobial activity against Candida albicans ATCC 10231 assessed as zone of inhibition at 3875 uM incubated overnight at 37 degC. It counts as functional, organism-based. Summed up:
(§1)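 Pure isolates screened against a panel of five bacteria and one fungus, each at a single concentration within 1639–5230 μM. A commercial antibiotic and antifungal agent were tested in parallel as references. Growth inhibition was recorded as the zone of inhibition.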

The subject of assay [2] is Pseudomonas aeruginosa. Kind of assay: Antimicrobial activity against Pseudomonas aeruginosa ATCC 27853 assessed as zone of inhibition at 3875 uM incubated overnight at 37 degC. It counts as functional. The settings on record: read-out: IZ. Summed up:
as §1

In assay [3] the test system is Staphylococcus aureus. Nature of the assay: Antimicrobial activity against Staphylococcus aureus ATCC 25923 assessed as zone of inhibition at 3875 uM incubated overnight at 37 degC. It counts as functional. Conditions: read-out: IZ. The method in brief: as §1
The subject of assay [4] is Staphylococcus aureus. Nature of the assay: Antimicrobial activity against methicillin-resistant Staphylococcus aureus 344/2-32 assessed as zone of inhibition at 3875 uM incubated overnight at 37 degC. It is filed as functional, organism-based.
Assay [5] has as its system Streptococcus pyogenes. Nature of the assay: Antimicrobial activity against Streptococcus pyogenes 345/1 assessed as zone of inhibition at 3875 uM incubated overnight at 37 degC. It counts as functional, organism-based.
The test system of assay [6] is Escherichia coli. Kind of assay: Antimicrobial activity against Escherichia coli ATCC 25922 assessed as zone of inhibition at 3875 uM incubated overnight at 37 degC. It is filed as functional, organism-based. The method in brief: as §1
The test system of assay [7] is Pseudomonas aeruginosa. Kind of assay: Antimicrobial activity against Pseudomonas aeruginosa ATCC 27853 assessed as zone of inhibition at 3649 uM incubated overnight at 37 degC. It counts as functional. The settings on record: read-out: IZ. The method in brief: as §1
The test system of assay [8] is Staphylococcus aureus. Nature of the assay: Antimicrobial activity against Staphylococcus aureus ATCC 25923 assessed as zone of inhibition at 3649 uM incubated overnight at 37 degC. It counts as functional, organism-based. The method in brief: as §1
In assay [9] the test system is Staphylococcus aureus. Nature of the assay: Antimicrobial activity against methicillin-resistant Staphylococcus aureus 344/2-32 assessed as zone of inhibition at 3649 uM incubated overnight at 37 degC. It counts as functional, organism-based.
In assay [10] the test system is Candida albicans. Nature of the assay: Antimicrobial activity against Candida albicans ATCC 10231 assessed as zone of inhibition at 3649 uM incubated overnight at 37 degC. It counts as functional, organism-based. The method in brief: as §1
The subject of assay [11] is Escherichia coli. Kind of assay: Antimicrobial activity against Escherichia coli ATCC 25922 assessed as zone of inhibition at 3649 uM incubated overnight at 37 degC. It counts as functional, organism-based. The method in brief:
as §1

Assay [12] concerns Streptococcus pyogenes. Nature of the assay: Antimicrobial activity against Streptococcus pyogenes 345/1 assessed as zone of inhibition at 3649 uM incubated overnight at 37 degC. It is filed as functional, organism-based.
Assay [13] concerns Candida albicans. Kind of assay: Antimicrobial activity against Candida albicans ATCC 10231 assessed as zone of inhibition at 5230 uM incubated overnight at 37 degC. It counts as functional, organism-based.
The test system of assay [14] is Streptococcus pyogenes. Kind of assay: Antimicrobial activity against Streptococcus pyogenes 345/1 assessed as zone of inhibition at 1639 uM incubated overnight at 37 degC. It is filed as functional, organism-based. Summed up: as §1
Assay [15] deals with Pseudomonas aeruginosa. Nature of the assay: Antimicrobial activity against Pseudomonas aeruginosa ATCC 27853 assessed as zone of inhibition at 1639 uM incubated overnight at 37 degC. It is filed as functional, organism-based. Summed up:
as §1

The test system of assay [16] is Candida albicans. Kind of assay: Antimicrobial activity against Candida albicans ATCC 10231 assessed as zone of inhibition at 1639 uM incubated overnight at 37 degC. It counts as functional, organism-based. Summed up:
as §1

Assay [17] concerns Staphylococcus aureus. Kind of assay: Antimicrobial activity against methicillin-resistant Staphylococcus aureus 344/2-32 assessed as zone of inhibition at 1639 uM incubated overnight at 37 degC. It is filed as functional, organism-based.
Assay [18] concerns Escherichia coli. Kind of assay: Antimicrobial activity against Escherichia coli ATCC 25922 assessed as zone of inhibition at 1639 uM incubated overnight at 37 degC. It counts as functional, organism-based. Summed up: as §1
Assay [19] has as its system Staphylococcus aureus. Kind of assay: Antimicrobial activity against Staphylococcus aureus ATCC 25923 assessed as zone of inhibition at 1639 uM incubated overnight at 37 degC. It counts as functional, organism-based. The method in brief: as §1
Assay [20] relates to Streptococcus pyogenes. Nature of the assay: Antimicrobial activity against Streptococcus pyogenes 345/1 assessed as zone of inhibition at 2450 uM incubated overnight at 37 degC. It is filed as functional, organism-based. Summed up: as §1
Assay [21] has as its system Staphylococcus aureus. Nature of the assay: Antimicrobial activity against Staphylococcus aureus ATCC 25923 assessed as zone of inhibition at 2450 uM incubated overnight at 37 degC. It counts as functional, organism-based. The method in brief: as §1
Assay [22] relates to Escherichia coli. Kind of assay: Antimicrobial activity against Escherichia coli ATCC 25922 assessed as zone of inhibition at 2450 uM incubated overnight at 37 degC. It counts as functional, organism-based. Summed up:
as §1

Assay [23] deals with Pseudomonas aeruginosa. Kind of assay: Antimicrobial activity against Pseudomonas aeruginosa ATCC 27853 assessed as zone of inhibition at 2450 uM incubated overnight at 37 degC. It counts as functional, organism-based. The method in brief:
as §1

The subject of assay [24] is Staphylococcus aureus. Kind of assay: Antimicrobial activity against methicillin-resistant Staphylococcus aureus 344/2-32 assessed as zone of inhibition at 2450 uM incubated overnight at 37 degC. It is filed as functional, organism-based.
Assay [25] deals with Candida albicans. Nature of the assay: Antimicrobial activity against Candida albicans ATCC 10231 assessed as zone of inhibition at 2450 uM incubated overnight at 37 degC. It counts as functional, organism-based. Summed up: as §1
For assay [26], the system named is Streptococcus pyogenes. Kind of assay: Antimicrobial activity against Streptococcus pyogenes 345/1 assessed as zone of inhibition at 3030 uM incubated overnight at 37 degC. It counts as functional, organism-based. The method in brief:
as §1

The subject of assay [27] is Escherichia coli. Kind of assay: Antimicrobial activity against Escherichia coli ATCC 25922 assessed as zone of inhibition at 3030 uM incubated overnight at 37 degC. It counts as functional, organism-based. The method in brief: as §1
Assay [28] has as its system Staphylococcus aureus. Kind of assay: Antimicrobial activity against methicillin-resistant Staphylococcus aureus 344/2-32 assessed as zone of inhibition at 3030 uM incubated overnight at 37 degC. It counts as functional, organism-based.
Assay [29] concerns Candida albicans. Kind of assay: Antimicrobial activity against Candida albicans ATCC 10231 assessed as zone of inhibition at 3030 uM incubated overnight at 37 degC. It is filed as functional, organism-based. The method in brief:
as §1

In assay [30] the test system is Staphylococcus aureus. Kind of assay: Antimicrobial activity against Staphylococcus aureus ATCC 25923 assessed as zone of inhibition at 3030 uM incubated overnight at 37 degC. It is filed as functional, organism-based. Summed up: as §1
The test system of assay [31] is Pseudomonas aeruginosa. Kind of assay: Antimicrobial activity against Pseudomonas aeruginosa ATCC 27853 assessed as zone of inhibition at 3030 uM incubated overnight at 37 degC. It counts as functional. Conditions: read-out: IZ. The method in brief:
as §1

For the molecule `O=C1C(=O)c2c(-c3ccccc3)ccc3cccc1c23`, the “inhibition zone (IZ)” value with Candida albicans [1], in the assay with Staphylococcus aureus [4], in the assay on Streptococcus pyogenes [5] and with Escherichia coli [6] was “inactive” throughout. Also, the zone of inhibition at 3875 µM with Pseudomonas aeruginosa [2] came out at 1 mm; in the assay on Staphylococcus aureus [3], 2 mm.
`O=C1OC(=O)c2c(-c3ccccc3)ccc3cccc1c23`: the zone of inhibition at 3649 µM in the assay with Pseudomonas aeruginosa [7] came to 2 mm. Moreover, the “inhibition zone (IZ)” value in the assay on Staphylococcus aureus [8], with Staphylococcus aureus [9], with Candida albicans [10], in the assay on Escherichia coli [11] and in the assay with Streptococcus pyogenes [12] was “inactive” throughout.
For `COC(=O)Nc1nc2ccccc2[nH]1`, in the assay on Candida albicans [13], the “inhibition zone (IZ)” value is “inactive”.
`C[C@@H]1O[C@@H](OC[C@H]2O[C@@H](Oc3c(-c4ccc(O)c(O)c4)oc4cc(O)cc(O)c4c3=O)[C@H](O)[C@@H](O)[C@@H]2O)[C@H](O)[C@H](O)[C@H]1O`: the “inhibition zone (IZ)” value in the assay on Streptococcus pyogenes [14], with Pseudomonas aeruginosa [15], in the assay with Candida albicans [16], in the assay on Staphylococcus aureus [17], in the assay on Escherichia coli [18] and in the assay with Staphylococcus aureus [19] was “inactive” in each case.
For `COC(OC)c1cc(O)c2c(-c3cc(O)cc(O)c3)c(-c3ccc(O)cc3)oc2c1`, the “inhibition zone (IZ)” value in the assay with Streptococcus pyogenes [20], with Staphylococcus aureus [21], in the assay with Escherichia coli [22], in the assay on Pseudomonas aeruginosa [23], in the assay with Staphylococcus aureus [24] and in the assay with Candida albicans [25] was “inactive” each time.
Consider `O=C(/C=C/c1ccc(O)cc1)c1c(O)cc(O)cc1O[C@@H]1O[C@H](CO)[C@@H](O)[C@H](O)[C@H]1O`, for which the “inhibition zone (IZ)” value in the assay on Streptococcus pyogenes [26], in the assay with Escherichia coli [27], with Staphylococcus aureus [28], in the assay with Candida albicans [29] and with Staphylococcus aureus [30] was “inactive” throughout. In addition, the zone of inhibition at 3030 µM in the assay on Pseudomonas aeruginosa [31] came out at 2 mm.
